What was measured:
[1] = folding enthalpy; higher = less favourable; fluorescence melt of hairpins on a sequencing array, two-state fit; settings: sodium 0.088 M
Procedure, shortened: (§1)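 Two-state fits, bootstrapped, provided melting temperature and folding enthalpy from Cy3 fluorescence normalised to pre-quench Cy3 and to control constructs. Library hairpins with annealed Cy3 and quencher oligos were imaged on a sequenced MiSeq flow cell in 50 mM Na-HEPES pH 8.0, 25 mM NaCl, at 2.5 °C intervals up to 60 °C. Four replicates were combined with inverse-variance weighting. A 9.35 °C upward shift was applied to fitted temperatures to match UV melts.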

[2] = melting temperature; fluorescence melt of hairpins on a sequencing array, two-state fit, raised by 9.35 °C to match UV melts; settings: sodium 0.088 M
Procedure, shortened: as §1

Sequence | folding enthalpy [1] | Tm [2]
GGGGAGGGAAACTTCCCC (((((.(....).))))) | -33 kcal/mol | 50.9 °C
GATCCTGCTAAGGATC ((((((....)))))) | -46.2 kcal/mol | 63.2 °C
GTCCTCCGAAAGGACGAC (((.(((....))).))) | -26.1 kcal/mol | 49.7 °C
GGAGGCTCGAAAGAGTCC (((..(((....)))))) | -14.4 kcal/mol | 35.8 °C
GATCGGGAACCGATC ((((((...)))))) | -36 kcal/mol | 68.4 °C
GGAATCACGAAAGTGTCC (((..(((....)))))) | -11.5 kcal/mol | 30.5 °C
GCCATTGGAAACAATGGC (((((((....))))))) | -43.9 kcal/mol | 67.5 °C
GATGGACGAAAGTCAATC (((.(((....))).))) | -26.3 kcal/mol | 48.1 °C
GAAAGGGGAAACCCCTTC (((.(((....))).))) | -14.8 kcal/mol | 39.9 °C
GATCGCCGATGCGATC ((((((....)))))) | -32 kcal/mol | 66.6 °C
GCAAGAGGAAACCCTTGC (((((.(....).))))) | -25.9 kcal/mol | 45.3 °C
GTAACTGAAAAGTTAC ((((((....)))))) | -31.4 kcal/mol | 50.9 °C
GATCTACAATAGATC ((((((...)))))) | -18.8 kcal/mol | 36.7 °C
GAACGCGCGAAAGCGTTC (((..(((....)))))) | -24.7 kcal/mol | 57.8 °C
GGTACACGAAAGTGCACC (((.(((....))).))) | -33.9 kcal/mol | 52.3 °C
GTTAAGTCGAAAGACAAC (((..(((....)))))) | -13.4 kcal/mol | 27.8 °C
GAAAGTGGAAACACTCTC ((.((((....)))).)) | -19.4 kcal/mol | 26.6 °C
GACCGAGGAAACTCAGTC (((.(((....))).))) | -21 kcal/mol | 34.4 °C
GCGGGAGCGAAAGCTCGC (((..(((....)))))) | -10.9 kcal/mol | 55.8 °C
GAGCTAGGAAACTGGCTC ((((.((....)).)))) | -36.2 kcal/mol | 51.9 °C
GATCCGGGTCCGGATC ((((((....)))))) | -39.1 kcal/mol | 62.5 °C
GGTAATCGAAAGATCACC (((.(((....))).))) | -25.6 kcal/mol | 39.2 °C
GCTCGCGAAAGCGACAGC ((((((....)))..))) | -10.7 kcal/mol | 47.5 °C

Sequence | folding enthalpy [1] | Tm [2]
GGTCTAGGAAACTGGACC ((((.((....)).)))) | -41.6 kcal/mol | 51 °C
GTGGCCGAAAGGCACAC ((((((....))).))) | -15.1 kcal/mol | 63.1 °C
GTGGAGACGAAAGTCCAC (((..(((....)))))) | -22.8 kcal/mol | 47.6 °C
GCCACGGGAAACCGTGAC (.(((((....))))).) | -16.5 kcal/mol | 51.1 °C
GCGTAGCGAAAGCTAAGC ((.((((....)))).)) | -16.1 kcal/mol | 58.5 °C
GCCAGGCGAAAGCAGGGC (((..((....))..))) | -32.1 kcal/mol | 64 °C
GAAGGCGAAAGCCAATTC ((((((....)))..))) | -11.2 kcal/mol | 39.5 °C
GGATGGGGAAACCCATCC (((((((....))))))) | -46.7 kcal/mol | 66.4 °C
GATCTGCGTCCAGATC ((((((....)))))) | -30.1 kcal/mol | 48.3 °C
GGTATCGAAAGATCCACC ((((((....)))..))) | -14.7 kcal/mol | 31.8 °C
GGAAGCCGAAAGGCATCC (((.(((....))).))) | -21.9 kcal/mol | 56.1 °C
GATCTAGCATTAGATC ((((((....)))))) | -43.5 kcal/mol | 47.6 °C
GTCTAAACGAAAGTTGAC (((..(((....)))))) | -17.7 kcal/mol | 34.5 °C
GGTGCCGAAAGGCGACC ((((((....))).))) | -16.8 kcal/mol | 61 °C
GCTACGTCGAAAGACAGC (((..(((....)))))) | -16.2 kcal/mol | 36.4 °C
GATCAAATTATTGATC ((((((....)))))) | -27.7 kcal/mol | 41.4 °C
GCCGCCGAAAGGCCTGGC ((((((....)))..))) | -16 kcal/mol | 51 °C
GTTTGTGAAAACAAAC ((((((....)))))) | -37.6 kcal/mol | 53.7 °C
GTTCGCGAAAGCGTGAAC ((((((....)))..))) | -13 kcal/mol | 40.5 °C
GATATGGGAAACCATATC (((((((....))))))) | -37.5 kcal/mol | 53.3 °C
GCAAGCGAAAGCTCCTGC ((((((....)))..))) | -10.1 kcal/mol | 30.9 °C
GCTCGACGAAAGTCCAGC (((.(((....))).))) | -24.1 kcal/mol | 44.6 °C

Reference: the array DNA melting data of Ke et al. (doi:10.1101/2024.01.08.574731)
